Source: PubChem BioAssay (several laboratories)
RAM inhibit: inhibitors of the yeast RAM network, primary screen, dse1pr::URA3 reporter, 5-FOA selection | inhibition, % at 50 µM | S. cerevisiae dse1pr::URA3 reporter, 5-FOA growth OD615, 2 d; analog-sensitive cbk1-as2 kinase mutant strain | 190,000 compounds, 1.8% hits;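 active = inhibition above a set limit, 3 SD over mean compound inhibition, cut at about 8.4% in these data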;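 note: 0% = DMSO-only wells with no growth and 100% = 10 µM 1-NA-PP1 full growth; inhibition rescues growth on 5-FOA so higher OD means more RAM inhibition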
BB579 growth dn: growth inhibitors of yeast BB579 in restrictive medium, primary screen, yeast lifespan-shortening project, S. cerevisiae; OD615, 48 h; inhibition, % at 10 µM; 140,000 compounds, 0.51% hits; AID 804, 2007;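 active = inhibition above a set limit, 3 SD over the mean compound inhibition, cut at about 44% in these data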
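Test system: DeaD yeast strain BB579 / Buffer or medium: restrictive glucose-based CSMM-D medium / Doses: single 10 µM dose / Schedule: 4 h cell preincubation, 48 h compound exposure, 30 °C humidified / Technique: culture absorbance at 615 nm / Controls: amphotericin B positive control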
Measles CPE: compounds protecting cells from measles virus cytopathic effect, primary screen, measles RdRp inhibitor project, single point, MLSMR library, absorbance. AID 841, 2007. 140,000 compounds, 1.5% hits. Measles virus-infected cells, CPE protection. protection (pct of control), % at 4 µM; in the data active = protection mostly above about 24%, no sharp cut-off; inactive = mostly below about 26%
Yeast lifespan up: compounds extending yeast replicative lifespan, primary screen, S. cerevisiae, OD615; S. cerevisiae growth with nicotinamide; deaD strain in restrictive glucose medium; inhibition of the nicotinamide effect, % at 10 µM; 130,000 compounds, 0.68% hits;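 active = inhibition above a set limit, placed 3 SD over the median of all compounds, cut at about 26% in these data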;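 note: 0% = nicotinamide-treated wells and 100% = cells grown without nicotinamide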
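Measured by: optical density (absorbance) at 615 nm; System: modified budding yeast, DeaD strain; Medium: restrictive CSMM-D dextrose medium; Timing: 4 h preincubation then 48 h treatment at 30 °C.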
Phagocytosis inh: inhibitors of macrophage phagocytosis, primary screen, imaging, J774A.1 cells, IgG beads. J774A.1 macrophage IgG-bead phagocytosis. inhibition, % at 5 µM. 110,000 compounds, 0.07% hits. AID 1029, 2008;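 active = inhibition above the mean of the plate negative controls plus 5 SD, cut at about 13% in these data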;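 note: phagocytic index as fraction of beads internalized from green versus red external bead signal; plate controls were DMSO negative control for no effect and cytochalasin-D positive control for full effect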
* hit, by the source's call; x = not tested or not shown. Rows were chosen to be rich in hits. Some 3.6% of all compounds tested hit in one or more screens of this group.

SMILES	RAM inhibit	BB579 growth dn	Measles CPE	Yeast lifespan up	Phagocytosis inh
O=C(CCn1c(=O)c2ccccc2n(Cc2cc(=O)n3ccccc3n2)c1=O)NCc1ccco1	10.9*	-54.2	9.8	7.5	-4.7
Cc1ccc(C)c(C(=O)COC(=O)c2cc(Cl)nc3ccccc23)c1	9.6*	-53.8	5.0	2.7	-7.8
COC(=O)CCC(=O)NNC(=O)c1cccc(Br)c1	0.7	-10.1	7.3	-4.9	2.2
COc1ccc(OC)c(NC(=O)C(=S)NC2CCCCC2)c1	8.7*	x	x	x	x
O=C(COC(=O)c1ccccc1)NCCC1=CCCCC1	-0.4	x	x	x	x
COc1ccc(CNC(=O)c2cccnc2SC)cc1OC	2.1	x	x	x	x
CCC(C)NC(=O)C1CCCCN1S(=O)(=O)c1ccc(F)cc1 (stereo not given)	1.7	-8.7	5.4	-7.7	-3.1
Cc1cc(C)n2nc(SC(C)C(=O)Nc3ccc(Cl)cn3)nc2n1 (stereo not given)	4.0	x	x	x	x
Cc1cccc(N2C(=O)CC(SC(=Nc3ccccc3)Nc3ccccc3)C2=O)c1 (stereo not given)	1.0	-1.6	4.0	-14.6	-0.2
COc1ccccc1N1C(=O)CC1(C#N)c1ccc(OCc2ccccc2)cc1 (stereo not given)	7.0	-36.2	13.8	12.7	-2.8
Cn1c(N)c(C(=O)COC(=O)c2cc(S(=O)(=O)N3CCCCC3)ccc2Cl)c(=O)n(C)c1=O	1.9	-39.8	26.8*	1.5	-1.4
Cc1ccc(Nc2nnc(SCC(=O)NCCN3C(=O)CSC3=O)s2)cc1	0.1	14.1	36.5	-6.7	-13.9
COC(=O)/C(=C/c1ccco1)NC(=O)c1ccccc1	1.3	-16.0	7.0	6.5	-2.6
CNC(=O)NC(=O)CSc1nnc(C(F)(F)F)n1C	0.5	-24.1	2.5	-6.5	-1.2
CSCCC(NC(=O)c1ccc([N+](=O)[O-])cc1Cl)C(=O)OCC(=O)NCC(F)(F)F (stereo not given)	0.4	-6.5	4.3	4.2	x
Cc1ccc(COc2ccsc2C(=O)NN)cc1	1.1	x	x	x	x
COCCCNC(=S)NCCNc1nc2c(C)c(C)ccc2cc1C#N	9.6*	x	x	x	x
Cc1cc(NC(=O)c2cc(C(C)C)on2)nn1Cc1ccc(Cl)cc1	9.3*	-37.0	22.6	-6.3	-0.2
C=CCn1c(SCC(=O)Nc2sccc2C(N)=O)nc2sc(CC)cc2c1=O	8.5*	-43.3	11.0	0.1	0.7
CCN(CC)c1nc(-c2ccc(Cl)cc2)cc(C(F)(F)F)c1C#N	9.6*	-8.7	2.0	-6.6	-3.3
C#CCNC(=O)C1=C[C@@H](C)C[C@@H](OCc2ccc(CO)cc2)O1	-0.2	x	x	x	x
Oc1c(I)cc(Cl)c2cccnc12	0.0	98.5*	17.2	-9.1	x
O=S(=O)(Nc1ccc(Cc2ccncc2)cc1)c1ccc(Br)s1	0.1	-27.8	1.4	-22.3	-0.6
O=C(c1scc2c1CCCC2)N1CCCCC1	-0.1	6.7	36.0*	6.8	0.4
O=C1NC(c2ccccc2)=C(c2nc3ccccc3s2)C(c2ccc(F)cc2)N1 (stereo not given)	6.5	-11.1	6.7	15.3	x
SMILES	RAM inhibit	BB579 growth dn	Measles CPE	Yeast lifespan up	Phagocytosis inh
Cc1nn(-c2c(Cl)cc(Cl)cc2Cl)c(=O)c2ccccc12	0.5	-5.8	22.6	48.7*	0.8
O=S(=O)(c1ccc(S(=O)(=O)N(Cc2cccs2)CC2CCCO2)cc1)N1CCCCC1 (stereo not given)	0.9	-50.2	9.0	-7.0	-2.1
Cc1c(Br)c([N+](=O)[O-])nn1CC(=O)NCC1CCCO1 (stereo not given)	2.4	x	x	x	x
Cc1ccc(C(=O)Nc2cccc(C(=O)N3CCOCC3)c2)cc1	0.1	3.2	10.8	-9.1	0.8
CC(C)CCNC(=O)CCCOc1ccccc1	0.0	-23.8	45.3*	-9.8	-0.6
Cn1c(/C=C(\C#N)C(N)=S)ccc1-c1ccc(Br)cc1	9.6*	x	x	x	x
O/N=C(\c1ccc(Cl)cc1Cl)c1ncc(C(F)(F)F)cc1Cl	-1.1	-34.6	3.4	0.6	2.2
Cc1cccc(N(CC(O)CON=C2c3ccccc3-c3ccccc32)S(C)(=O)=O)c1 (stereo not given)	9.8*	-0.8	8.0	-1.2	0.8
CC(=O)Oc1c(/C=C(\C#N)C(N)=O)[nH]c2ccccc12	0.8	-4.1	12.5	14.0	-3.4
O=C(CN1CCOCC1)Nc1ccccc1Sc1ccc(Cl)cc1	0.4	-37.8	6.2	1.4	-3.0
COCCCN1C(=O)C(=O)/C(=C(/O)c2ccccc2)C1c1ccc2c(c1)OCO2 (stereo not given)	9.7*	-64.1	17.3	4.2	-1.0
Cc1cc(NC(=O)c2cccc(Oc3ccccc3)c2)n[nH]1	2.0	x	x	x	x
O=c1c2ccccc2nc2c3ccccc3c(Cl)nn12	2.6	x	x	x	x
Cc1ccc(C2=NN(C(=O)CCl)C(c3cccs3)C2)o1 (stereo not given)	-0.4	-59.7	1.0	35.3*	-5.8
NCCc1nc(-c2ccccc2)cs1	1.0	x	x	x	x
COc1ccc(N=Nc2nc3ccc(Br)cc3n2C)cc1	1.1	-27.3	9.5	-15.3	x
COc1ccc(CNC(=O)CN(c2cccc([N+](=O)[O-])c2)S(C)(=O)=O)cc1	0.4	x	x	x	x
O=C(COC(=O)c1cccnc1Cl)NCc1ccc2c(c1)OCO2	-0.1	10.2	33.2*	3.9	-4.0
COc1ccccc1N(CC(O)COc1ccccc1C)S(=O)(=O)c1ccccc1 (stereo not given)	9.7*	-69.7	15.6	10.7	-2.4
CCN(C(=O)CSc1nnc(-c2c[nH]c3ccccc23)o1)C1CCS(=O)(=O)C1 (stereo not given)	1.4	x	x	x	x
CCOCCCNC(=O)c1cc2c(-c3ccc(Cl)cc3)nn(C)c2s1	9.0*	-23.4	9.3	-4.8	x
COc1ccc(-n2c(C)cc(/C=C3\C(=O)NN(c4ccccc4)C3=O)c2C)cc1	4.6	-41.3	99.0*	6.1	-4.5
Cc1ccc2c(Cl)c(C(=O)Nc3cccnc3)sc2c1	1.8	-13.3	14.6	-3.0	9.6
CCCCC(=O)Nc1ccc(Br)cc1C(=O)O	-0.5	-16.1	54.7*	-6.2	-1.0
Cc1ccc(S(=O)(=O)Nc2cccc(NC(=O)CN3CCCCC3)c2)cc1	0.3	-24.9	63.2*	-4.8	-0.9
COc1cc(/C=C/C(=O)N2CCOCC2)ccc1OCc1ccccc1	0.3	-16.9	93.7*	-3.3	-7.2
O=c1cc(-c2ccccc2)[nH]n1-c1nc2ccccc2[nH]1	1.5	97.3*	1.1	-25.9	1.0
CC(=O)c1ccc(NC(=O)CCCN2C(=O)/C(=C/C(C)=C/c3ccccc3)SC2=S)cc1	10.4*	-25.1	3.7	1.6	-5.1
Cc1ccc(C(=O)CN(C(=O)c2ccc(Cl)cc2)N2C(=O)c3ccccc3C2=O)cc1	5.1	-42.8	26.1	-16.8	-0.4
